One test relates to Proteus vulgaris. Put plainly: Antibacterial activity against Proteus vulgaris ATCC 3851 after 24 hrs by twofold microtiter broth dilution method. Format: functional. The gist of the method: (§1)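 Two-fold serial dilutions in DMSO added to standard methods (SM) broth in 96-well plates, final 0.5% DMSO; wells inoculated from overnight culture at 10^5 CFU/mL; incubated 37 °C for 24 h; MIC taken as lowest concentration with no visible growth. Strains from ATCC or Institute for Fermentation, Osaka stock collections.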

For another test, the system named is Salmonella typhimurium. Put plainly: Antibacterial activity against Salmonella typhimurium ATCC 14028 after 24 hrs by twofold microtiter broth dilution method. The format is functional, Salmonella enterica subsp. enterica serovar Typhimurium. An outline of the steps:
as §1
(In general: Broth dilution looks for growth in wells or tubes with falling amounts of substance.)

The subject of test [1] is Staphylococcus epidermidis. In words: Antibacterial activity against Staphylococcus epidermidis ATCC 12228 after 24 hrs by twofold microtiter broth dilution method. The format is functional. The gist of the method: as §1
A further test deals with Escherichia coli. In words: Antibacterial activity against Escherichia coli ATCC 25922 after 24 hrs by twofold microtiter broth dilution method. Format: functional. The gist of the method: as §1
Another test deals with Klebsiella pneumoniae. In words: Antibacterial activity against Klebsiella pneumoniae IFO 13541 after 24 hrs by twofold microtiter broth dilution method. The format is functional. The gist of the method: as §1
For another test, the system named is Staphylococcus aureus. In words: Antibacterial activity against Staphylococcus aureus ATCC 6538p after 24 hrs by twofold microtiter broth dilution method. The format is functional. The gist of the method: as §1
Another test concerns Micrococcus luteus. In words: Antibacterial activity against Micrococcus luteus IFO 12708 after 24 hrs by twofold microtiter broth dilution method. The format is functional. The gist of the method: as §1
The next test has as its system Bacillus subtilis. Put plainly: Antibacterial activity against Bacillus subtilis ATCC 6633 after 24 hrs by twofold microtiter broth dilution method. The format is functional. The gist of the method: as §1
The mark [2] stands for this setting: Salmonella enterica, ATCC 14028, 24 h.

Drawing on ChEMBL document CHEMBL1146509, “Periconicins, two new fusicoccane diterpenes produced by an endophytic fungus Periconia sp. with antibacterial activity” (2004), this text covers MIC for three compounds.

≈ marks a conversion by molar mass, not a printed value.

As to `CC(C)C1=C2C/C=C(/C=O)[C@@H]3C(=O)[C@@H](O)[C@@H](C)[C@H]3C[C@]2(C)CC1` [PERICONICIN A], the minimum inhibitory concentration (MIC) (commonly the lowest concentration that inhibits growth of the organism) against Proteus vulgaris (ATCC 3851, 24 h) stood at 6.25 µg/mL (≈ 19.8 µM); against Salmonella typhimurium (setting [2]), 6.25 µg/mL (≈ 19.8 µM); in test [1] (ATCC 12228, 24 h), 12.5 µg/mL (≈ 39.5 µM); against Escherichia coli (ATCC 25922, 24 h), 100 µg/mL (≈ 316 µM); in the test on Klebsiella pneumoniae (IFO 13541, 24 h), 3.12 µg/mL (≈ 9.86 µM); against Staphylococcus aureus, 12.5 µg/mL (≈ 39.5 µM). In addition, the MIC with Micrococcus luteus (IFO 12708, 24 h) amounted to 25 µg/mL (≈ 79 µM); against Bacillus subtilis (ATCC 6633, 24 h), 3.12 µg/mL (≈ 9.86 µM).
Regarding `CC(CO)C1=C2C/C=C(/C=O)[C@@H]3C(=O)[C@@H](O)[C@@H](C)[C@H]3C[C@]2(C)CC1` (some centres undefined) [PERICONICIN B], the MIC was 50 µg/mL (≈ 150 µM) in the test on Proteus vulgaris (ATCC 3851, 24 h); 50 µg/mL (≈ 150 µM) against Salmonella typhimurium (setting [2]); 100 µg/mL (≈ 301 µM) in test [1] (ATCC 12228, 24 h); greater than 100 µg/mL in the test on Escherichia coli (ATCC 25922, 24 h); 25 µg/mL (≈ 75.2 µM) against Klebsiella pneumoniae (IFO 13541, 24 h); 50 µg/mL (≈ 150 µM) with Staphylococcus aureus. For the same compound, the MIC is greater than 100 µg/mL in the test on Micrococcus luteus (IFO 12708, 24 h) and 25 µg/mL (≈ 75.2 µM) with Bacillus subtilis (ATCC 6633, 24 h).
On to GENTAMICIN, for which the minimum inhibitory concentration (MIC) was determined as 6.25 µg/mL against Proteus vulgaris; 3.12 µg/mL in the test on Salmonella typhimurium (Salmonella enterica subsp. enterica serovar Typhimurium); 3.12 µg/mL in test [1]; 1.56 µg/mL with Escherichia coli; 12.5 µg/mL against Klebsiella pneumoniae; 3.12 µg/mL against Staphylococcus aureus. The MIC came out at 6.25 µg/mL in the test on Micrococcus luteus and 3.12 µg/mL in the test with Bacillus subtilis.
